# Assay results from ChEMBL document CHEMBL5303300, “EUbOPEN Chemogenomics Library - Multiplex” (2023).
# “And” between values parts separate entries of the source, which are not always exact repeats. Identical values can stand only once.
# Tests used:
# Type in all cases: toxicity, cell-based
# U2OS = assay: Multiplex assay against U2OS; conditions: human, number of replicates 2
# In short: (§1)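 Live cells carried four stains from seeding: Hoechst33342, BioTracker Green Microtubule Cytoskeleton Dye, MitoTracker Red and Annexin V Alexa Fluor 680. They were imaged on a CQ1 microscope at 37°C and 5% CO2 after compound addition. Using CellPathfinder machine-learning gating, cells were split into Hoechst high-intensity objects or normal cells, normal cells into healthy, pyknosed or fragmented nuclei, and pyknosed cells into mitotic or apoptotic; tubulin, mitochondrial-mass and membrane-permeability phenotypes are per cents of healthy-nucleus cells.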
# HEK-293T = assay: Multiplex assay against HEK293T; conditions: human, number of replicates 2; in short: as §1
# Fibroblast = assay: Multiplex assay against human fibroblast; conditions: number of replicates 2; in short: as §1
# [1] = 12 h, 1 µM, compound concentration 1 uM
# [2] = 12 h, 10 µM, compound concentration 10 uM
# [3] = 24 h, 1 µM, compound concentration 1 uM
# [4] = 24 h, 10 µM, compound concentration 10 uM
# [5] = 48 h, 1 µM, compound concentration 1 uM
# [6] = 48 h, 10 µM, compound concentration 10 uM
smiles,measurement,setting,value
Cc1c(C(=O)Nc2ccc(N3C[C@@H](C)O[C@@H](C)C3)nc2)cccc1-c1ccc(OC(F)(F)F)cc1 [SONIDEGIB],Population Apoptotic (%),U2OS; [1],66% and 51%
same,Population Healthy Nuclei (%),U2OS; [1],60% and 79%
same,Population Hoechst High Intensity Objects (%),U2OS; [1],0%
same,Population Membrane Permeable-Phenotype (%),U2OS; [1],4% and 1%
same,Population Mitochondria Different-Phenotype (%),U2OS; [1],0%
same,Population Mitotic Cells (%),U2OS; [1],33% and 48%
same,Population Normal (%),U2OS; [1],100%
same,Population Pyknosed Nuclei (%),U2OS; [1],7% and 13%
same,Population Tubulin-Different-Phenotype (%),U2OS; [1],56% and 90%
same,Population Healthy Nuclei (%),U2OS; [2],61% and 85%
same,Population Hoechst High Intensity Objects (%),U2OS; [2],0%
same,Population Membrane Permeable-Phenotype (%),U2OS; [2],0% and 1%
same,Population Mitochondria Different-Phenotype (%),U2OS; [2],0%
same,Population Mitotic Cells (%),U2OS; [2],100% and 54%
same,Population Normal (%),U2OS; [2],100%
same,Population Pyknosed Nuclei (%),U2OS; [2],11%
same,Population Tubulin-Different-Phenotype (%),U2OS; [2],57% and 90%
same,Population Apoptotic (%),U2OS; [3],50% and 66%
same,Population Healthy Nuclei (%),U2OS; [3],68% and 85%
same,Population Hoechst High Intensity Objects (%),U2OS; [3],0%
same,Population Membrane Permeable-Phenotype (%),U2OS; [3],0% and 2%
same,Population Mitochondria Different-Phenotype (%),U2OS; [3],0%
same,Population Mitotic Cells (%),U2OS; [3],50% and 33%
same,Population Normal (%),U2OS; [3],100% and 99%
same,Population Pyknosed Nuclei (%),U2OS; [3],4% and 9%
same,Population Tubulin-Different-Phenotype (%),U2OS; [3],64% and 88%
same,Population Apoptotic (%),U2OS; [4],50% and 63%
same,Population Healthy Nuclei (%),U2OS; [4],61% and 90%
same,Population Hoechst High Intensity Objects (%),U2OS; [4],0%
same,Population Membrane Permeable-Phenotype (%),U2OS; [4],4% and 1%
same,Population Mitochondria Different-Phenotype (%),U2OS; [4],0%
same,Population Mitotic Cells (%),U2OS; [4],50% and 36%
same,Population Normal (%),U2OS; [4],100%
same,Population Pyknosed Nuclei (%),U2OS; [4],10% and 7%
same,Population Tubulin-Different-Phenotype (%),U2OS; [4],75% and 90%
same,Population Apoptotic (%),U2OS; [5],33% and 54%
same,Population Healthy Nuclei (%),U2OS; [5],60% and 89%
same,Population Hoechst High Intensity Objects (%),U2OS; [5],0%
same,Population Membrane Permeable-Phenotype (%),U2OS; [5],6% and 1%
same,Population Mitochondria Different-Phenotype (%),U2OS; [5],0%
same,Population Mitotic Cells (%),U2OS; [5],66% and 45%
same,Population Normal (%),U2OS; [5],100%
same,Population Pyknosed Nuclei (%),U2OS; [5],5% and 7%
same,Population Tubulin-Different-Phenotype (%),U2OS; [5],70% and 89%
same,Population Apoptotic (%),U2OS; [6],42% and 46%
same,Population Healthy Nuclei (%),U2OS; [6],71% and 91%
same,Population Hoechst High Intensity Objects (%),U2OS; [6],0%
same,Population Membrane Permeable-Phenotype (%),U2OS; [6],0% and 1%
same,Population Mitochondria Different-Phenotype (%),U2OS; [6],0%
same,Population Mitotic Cells (%),U2OS; [6],57% and 53%
same,Population Normal (%),U2OS; [6],100%
same,Population Pyknosed Nuclei (%),U2OS; [6],8% and 6%
same,Population Tubulin-Different-Phenotype (%),U2OS; [6],74% and 89%
same,Population Apoptotic (%),HEK-293T; [1],36% and 33%
same,Population Fragmented Nuclei (%),HEK-293T; [1],3%
same,Population Healthy Nuclei (%),HEK-293T; [1],85% and 86%
same,Population Hoechst High Intensity Objects (%),HEK-293T; [1],3% and 6%
same,Population Membrane Permeable-Phenotype (%),HEK-293T; [1],3%
same,Population Mitochondria Different-Phenotype (%),HEK-293T; [1],12%
same,Population Mitotic Cells (%),HEK-293T; [1],63% and 66%
same,Population Normal (%),HEK-293T; [1],96% and 93%
same,Population Pyknosed Nuclei (%),HEK-293T; [1],11% and 9%
same,Population Tubulin-Different-Phenotype (%),HEK-293T; [1],43% and 46%
same,Total Cell Count,HEK-293T; [1],668 and 769
same,Population Apoptotic (%),HEK-293T; [2],55% and 57%
same,Population Fragmented Nuclei (%),HEK-293T; [2],3% and 4%
same,Population Healthy Nuclei (%),HEK-293T; [2],84% and 85%
same,Population Hoechst High Intensity Objects (%),HEK-293T; [2],7% and 10%
same,Population Membrane Permeable-Phenotype (%),HEK-293T; [2],3% and 1%
same,Population Mitochondria Different-Phenotype (%),HEK-293T; [2],18% and 15%
same,Population Mitotic Cells (%),HEK-293T; [2],44% and 42%
same,Population Normal (%),HEK-293T; [2],92% and 89%
same,Population Pyknosed Nuclei (%),HEK-293T; [2],11% and 10%
same,Population Tubulin-Different-Phenotype (%),HEK-293T; [2],56% and 45%
same,Total Cell Count,HEK-293T; [2],652 and 496
same,Population Apoptotic (%),HEK-293T; [3],39% and 27%
same,Population Fragmented Nuclei (%),HEK-293T; [3],3% and 4%
same,Population Healthy Nuclei (%),HEK-293T; [3],90% and 89%
same,Population Hoechst High Intensity Objects (%),HEK-293T; [3],6% and 7%
same,Population Membrane Permeable-Phenotype (%),HEK-293T; [3],3% and 2%
same,Population Mitochondria Different-Phenotype (%),HEK-293T; [3],5% and 3%
same,Population Mitotic Cells (%),HEK-293T; [3],60% and 72%
same,Population Normal (%),HEK-293T; [3],93% and 92%
same,Population Pyknosed Nuclei (%),HEK-293T; [3],6% and 5%
same,Population Tubulin-Different-Phenotype (%),HEK-293T; [3],30% and 33%
same,Total Cell Count,HEK-293T; [3],984 and 1195
same,Population Apoptotic (%),HEK-293T; [4],53% and 55%
same,Population Fragmented Nuclei (%),HEK-293T; [4],6% and 7%
same,Population Healthy Nuclei (%),HEK-293T; [4],83%
same,Population Hoechst High Intensity Objects (%),HEK-293T; [4],6% and 8%
same,Population Membrane Permeable-Phenotype (%),HEK-293T; [4],3%
same,Population Mitochondria Different-Phenotype (%),HEK-293T; [4],5%
same,Population Mitotic Cells (%),HEK-293T; [4],46% and 45%
same,Population Normal (%),HEK-293T; [4],93% and 91%
same,Population Pyknosed Nuclei (%),HEK-293T; [4],9%
same,Population Tubulin-Different-Phenotype (%),HEK-293T; [4],30% and 28%
same,Total Cell Count,HEK-293T; [4],975 and 681
same,Population Apoptotic (%),HEK-293T; [5],17% and 12%
same,Population Fragmented Nuclei (%),HEK-293T; [5],12%
same,Population Healthy Nuclei (%),HEK-293T; [5],84%
same,Population Hoechst High Intensity Objects (%),HEK-293T; [5],7% and 10%
same,Population Membrane Permeable-Phenotype (%),HEK-293T; [5],5% and 4%
same,Population Mitochondria Different-Phenotype (%),HEK-293T; [5],0%
same,Population Mitotic Cells (%),HEK-293T; [5],82% and 87%
same,Population Normal (%),HEK-293T; [5],92% and 89%
same,Population Pyknosed Nuclei (%),HEK-293T; [5],3%
same,Population Tubulin-Different-Phenotype (%),HEK-293T; [5],12% and 15%
same,Total Cell Count,HEK-293T; [5],2699 and 2880
same,Population Apoptotic (%),HEK-293T; [6],14% and 19%
same,Population Fragmented Nuclei (%),HEK-293T; [6],13% and 10%
same,Population Healthy Nuclei (%),HEK-293T; [6],83% and 86%
same,Population Hoechst High Intensity Objects (%),HEK-293T; [6],8% and 7%
same,Population Membrane Permeable-Phenotype (%),HEK-293T; [6],4% and 5%
same,Population Mitochondria Different-Phenotype (%),HEK-293T; [6],0%
same,Population Mitotic Cells (%),HEK-293T; [6],85% and 80%
same,Population Normal (%),HEK-293T; [6],91% and 92%
same,Population Pyknosed Nuclei (%),HEK-293T; [6],2% and 3%
same,Population Tubulin-Different-Phenotype (%),HEK-293T; [6],12% and 8%
same,Total Cell Count,HEK-293T; [6],2536 and 1733
same,Population Apoptotic (%),Fibroblast; [1],46% and 32%
same,Population Fragmented Nuclei (%),Fibroblast; [1],13% and 9%
same,Population Healthy Nuclei (%),Fibroblast; [1],64% and 70%
same,Population Hoechst High Intensity Objects (%),Fibroblast; [1],0%
same,Population Membrane Permeable-Phenotype (%),Fibroblast; [1],5%
same,Population Mitochondria Different-Phenotype (%),Fibroblast; [1],0% and 1%
same,Population Mitotic Cells (%),Fibroblast; [1],53% and 67%
same,Population Normal (%),Fibroblast; [1],100%
same,Population Pyknosed Nuclei (%),Fibroblast; [1],22% and 20%
same,Population Tubulin-Different-Phenotype (%),Fibroblast; [1],16% and 10%
same,Total Cell Count,Fibroblast; [1],193 and 230
same,Population Apoptotic (%),Fibroblast; [2],55% and 38%
same,Population Fragmented Nuclei (%),Fibroblast; [2],8% and 9%
same,Population Healthy Nuclei (%),Fibroblast; [2],83% and 80%
same,Population Hoechst High Intensity Objects (%),Fibroblast; [2],0%
same,Population Membrane Permeable-Phenotype (%),Fibroblast; [2],1% and 0%
same,Population Mitochondria Different-Phenotype (%),Fibroblast; [2],1% and 0%
same,Population Mitotic Cells (%),Fibroblast; [2],44% and 61%
same,Population Normal (%),Fibroblast; [2],100%
same,Population Pyknosed Nuclei (%),Fibroblast; [2],7% and 10%
same,Population Tubulin-Different-Phenotype (%),Fibroblast; [2],1% and 7%
same,Total Cell Count,Fibroblast; [2],117 and 128
same,Population Apoptotic (%),Fibroblast; [3],53% and 52%
same,Population Fragmented Nuclei (%),Fibroblast; [3],15% and 12%
same,Population Healthy Nuclei (%),Fibroblast; [3],60% and 69%
same,Population Hoechst High Intensity Objects (%),Fibroblast; [3],0%
same,Population Membrane Permeable-Phenotype (%),Fibroblast; [3],3%
same,Population Mitochondria Different-Phenotype (%),Fibroblast; [3],1% and 0%
same,Population Mitotic Cells (%),Fibroblast; [3],46% and 47%
same,Population Normal (%),Fibroblast; [3],100%
same,Population Pyknosed Nuclei (%),Fibroblast; [3],24% and 17%
same,Population Tubulin-Different-Phenotype (%),Fibroblast; [3],10% and 7%
same,Total Cell Count,Fibroblast; [3],179 and 224
same,Population Apoptotic (%),Fibroblast; [4],53% and 57%
same,Population Fragmented Nuclei (%),Fibroblast; [4],15% and 16%
same,Population Healthy Nuclei (%),Fibroblast; [4],73% and 70%
same,Population Hoechst High Intensity Objects (%),Fibroblast; [4],0%
same,Population Membrane Permeable-Phenotype (%),Fibroblast; [4],4% and 5%
same,Population Mitochondria Different-Phenotype (%),Fibroblast; [4],0% and 2%
same,Population Mitotic Cells (%),Fibroblast; [4],46% and 42%
same,Population Normal (%),Fibroblast; [4],100%
same,Population Pyknosed Nuclei (%),Fibroblast; [4],10% and 13%
same,Population Tubulin-Different-Phenotype (%),Fibroblast; [4],4% and 8%
same,Total Cell Count,Fibroblast; [4],123 and 141
same,Population Apoptotic (%),Fibroblast; [5],63% and 45%
same,Population Fragmented Nuclei (%),Fibroblast; [5],16% and 12%
same,Population Healthy Nuclei (%),Fibroblast; [5],65% and 72%
same,Population Hoechst High Intensity Objects (%),Fibroblast; [5],0%
same,Population Membrane Permeable-Phenotype (%),Fibroblast; [5],1% and 5%
same,Population Mitochondria Different-Phenotype (%),Fibroblast; [5],0%
same,Population Mitotic Cells (%),Fibroblast; [5],36% and 54%
same,Population Normal (%),Fibroblast; [5],100%
same,Population Pyknosed Nuclei (%),Fibroblast; [5],18% and 15%
same,Population Tubulin-Different-Phenotype (%),Fibroblast; [5],9% and 3%
same,Total Cell Count,Fibroblast; [5],162 and 218
same,Population Apoptotic (%),Fibroblast; [6],57% and 66%
same,Population Fragmented Nuclei (%),Fibroblast; [6],13% and 18%
same,Population Healthy Nuclei (%),Fibroblast; [6],75% and 59%
same,Population Hoechst High Intensity Objects (%),Fibroblast; [6],0%
same,Population Membrane Permeable-Phenotype (%),Fibroblast; [6],4% and 6%
same,Population Mitochondria Different-Phenotype (%),Fibroblast; [6],0% and 1%
same,Population Mitotic Cells (%),Fibroblast; [6],42% and 33%
same,Population Normal (%),Fibroblast; [6],100%
same,Population Pyknosed Nuclei (%),Fibroblast; [6],10% and 21%
same,Population Tubulin-Different-Phenotype (%),Fibroblast; [6],3% and 6%
same,Total Cell Count,Fibroblast; [6],128 and 138
